Laboratory results from ChEMBL document CHEMBL3046326, “Screening of dialkoxybenzenes and disubstituted cyclopentene derivatives against the cabbage looper, Trichoplusia ni, for the discovery of new feeding and oviposition deterrents” (J Agric Food Chem, 2007).

Tests used:
Trichoplusia ni [1] = assay: Oviposition deterrent activity against adult female Trichoplusia ni (cabbage looper) moths introduced along with male moths into oviposition cage containing compound pretreated cabbage leaves assessed as eggs laying on the leaf disks at 0.25% after 48 hr by oviposition choice bioassay; assay type: functional
In short: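 Choice test with moths from larvae reared on normal diet from neonate to pupation. Pupae were sexed and held separately until emergence. Cabbage leaves were treated with test substance at 0.25% or left as control, and eggs per leaf were counted after 48 h. ODI = [(C − T)/(C + T)] × 100 from egg numbers on control and treated leaves.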

Trichoplusia ni [2] = assay: Toxicity against third-instar larval stage of Trichoplusia ni (cabbage looper) assessed as mortality measured after 24 hr by contact toxicity bioassay; assay type: functional
In short: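 Third-instar larvae were hand-sprayed directly with test solutions in filter-paper-lined Petri dishes, then moved to dishes holding a small piece of artificial diet. Mortality was recorded at 24 h.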

Trichoplusia ni [3] = assay: Toxicity against third-instar larval stage of Trichoplusia ni (cabbage looper) assessed as mortality at 0.25% measured after 24 hr by contact toxicity bioassay; assay type: functional
In short: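 Third-instar larvae were sprayed directly with test solution at 0.25% in filter-paper-lined Petri dishes. They were then moved to dishes holding a small piece of artificial diet. Mortality was scored 24 h after spraying. The test applied only to compounds giving >50% feeding deterrence at 50 µg/cm².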

Trichoplusia ni [4] = assay: Feeding deterrent activity against freshly molted third-instar larval stage of Trichoplusia ni (cabbage looper) after 3 to 5 hr by leaf disk choice bioassay; assay type: functional, organism-based
In short: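 Choice test: freshly molted third instar larvae, starved 4–5 h, offered two leaf disks, one painted on each side with 10 µL test solution and one with carrier solvent only. Twenty-five larvae per treatment. Ended when ~50% of the control disk was eaten (normally 3–5 h). Consumed areas measured. DC50 derived by linear regression of at least four concentrations (3.12–25 µg/cm²).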

Trichoplusia ni [5] = assay: Feeding deterrent activity against freshly molted third-instar larval stage of Trichoplusia ni (cabbage looper), Trichoplusia ni at 50 ug/cm'2 after 3 to 5 hr by leaf disk choice bioassay; assay type: functional
In short: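 Leaf disk choice with freshly molted third instar larvae starved 4–5 h. One disk was painted on each side with 10 µL solution giving 50 µg/cm², the other with carrier solvent. Twenty-five larvae per treatment, stopped at ~50% control disk consumption (3–5 h). Deterrence = [(C − T)/(C + T)] × 100 from consumed areas; mean ± SE, Tukey's test p < 0.05.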

CCOc1ccc(OCC)cc1 [1,4-DIETHOXYBENZENE]
Activity (Trichoplusia ni [1]): 74.7%
LC50 (Trichoplusia ni [2]): 0.03%
mortality (Trichoplusia ni [3]): 100%
DC50 (Trichoplusia ni [4]): 25.9 microg/cm2
Activity (Trichoplusia ni [5]): 80.8%

CCCOc1ccc(OCC)cc1 [4-ETHOXY-1-PROPOXYBENZENE]
Activity (Trichoplusia ni [1]): 56.6%
LC50 (Trichoplusia ni [2]): 0.03%
mortality (Trichoplusia ni [3]): 96.8%
DC50 (Trichoplusia ni [4]): 23.4 microg/cm2
Activity (Trichoplusia ni [5]): 53.4%

CC(C)CCOCC[C@@H]1CC=C[C@@H]1OCCC(C)C (racemic)
Activity (Trichoplusia ni [1]): 47%
mortality (Trichoplusia ni [3]): 44.8%
DC50 (Trichoplusia ni [4]): 34.4 microg/cm2
Activity (Trichoplusia ni [5]): 58.6%

C=CCOc1ccccc1OCC=C [1,2-DIALLYLOXYBENZENE]
Activity (Trichoplusia ni [1]): 15%
mortality (Trichoplusia ni [3]): 20%
DC50 (Trichoplusia ni [4]): 22.4 microg/cm2
Activity (Trichoplusia ni [5]): 70.4%

COc1cccc(OCCC(C)C)c1 [1-isopentyloxy-3-methoxybenzene]
Activity (Trichoplusia ni [1]): 35.7%
mortality (Trichoplusia ni [3]): 20.8%
DC50 (Trichoplusia ni [4]): 19.8 microg/cm2
Activity (Trichoplusia ni [5]): 82.6%

CCCCOCC[C@@H]1CC=C[C@@H]1OCCCC (racemic)
Activity (Trichoplusia ni [1]): 29.5%
mortality (Trichoplusia ni [3]): 30%
DC50 (Trichoplusia ni [4]): 29.2 microg/cm2
Activity (Trichoplusia ni [5]): 76%

CCCCOc1ccccc1OCCC [1-propoxy-2-butoxybenzene]
Activity (Trichoplusia ni [1]): 31.7%
mortality (Trichoplusia ni [3]): 13.8%
DC50 (Trichoplusia ni [4]): 19.4 microg/cm2
Activity (Trichoplusia ni [5]): 100%

C=CCOc1ccc(OCC)cc1 [1-allyloxy-4-ethoxybenzene]
Activity (Trichoplusia ni [1]): 5.4%
mortality (Trichoplusia ni [3]): 10%
DC50 (Trichoplusia ni [4]): 27.9 microg/cm2
Activity (Trichoplusia ni [5]): 82.4%

CCCCOc1cccc(OC)c1 [1-butyloxy-3-methoxybenzene]
Activity (Trichoplusia ni [1]): 25.9%
mortality (Trichoplusia ni [3]): 30%
DC50 (Trichoplusia ni [4]): 14.4 microg/cm2
Activity (Trichoplusia ni [5]): 84.1%

C=CCOc1ccccc1OCCCCC [1-allyloxy-2-pentoxybenzene]
Activity (Trichoplusia ni [1]): 66.7%
mortality (Trichoplusia ni [3]): 23.3%
DC50 (Trichoplusia ni [4]): 30 microg/cm2
Activity (Trichoplusia ni [5]): 67.8%

CCCCCOc1cccc(OC)c1 [1-methoxy-3-pentoxybenzene]
Activity (Trichoplusia ni [1]): 70.2%
mortality (Trichoplusia ni [3]): 16.7%
DC50 (Trichoplusia ni [4]): 61.5 microg/cm2
Activity (Trichoplusia ni [5]): 54.8%

CCCCCOc1ccccc1OCCC [1-propoxy-2-pentoxybenzene]
Activity (Trichoplusia ni [1]): 31.7%
mortality (Trichoplusia ni [3]): 13.8%
DC50 (Trichoplusia ni [4]): 19.4 microg/cm2
Activity (Trichoplusia ni [5]): 100%

CCOc1cccc(OC)c1 [1-methoxy-3-ethoxybenzene]
Activity (Trichoplusia ni [1]): 70.2%
mortality (Trichoplusia ni [3]): 16.7%
DC50 (Trichoplusia ni [4]): 61.5 microg/cm2
Activity (Trichoplusia ni [5]): 54.8%

CCOc1ccccc1OCCC(C)C [1-isopentoxy-2-ethoxybenzene]
Activity (Trichoplusia ni [1]): 29.4%
mortality (Trichoplusia ni [3]): 10%
DC50 (Trichoplusia ni [4]): 32.5 microg/cm2
Activity (Trichoplusia ni [5]): 66.9%

CCCCCOc1cccc(OCCCC)c1 [1-butyloxy-3-pentoxybenzene]
Activity (Trichoplusia ni [1]): 25.9%
mortality (Trichoplusia ni [3]): 30%
DC50 (Trichoplusia ni [4]): 14.4 microg/cm2
Activity (Trichoplusia ni [5]): 84.1%

CCCCOc1cccc(OCCC)c1 [1-butyloxy-3-propoxybenzene]
Activity (Trichoplusia ni [1]): 25.9%
mortality (Trichoplusia ni [3]): 30%
DC50 (Trichoplusia ni [4]): 14.4 microg/cm2
Activity (Trichoplusia ni [5]): 84.1%

CCCOc1cccc(OCCC(C)C)c1 [3-PROPOXY-1-ISOPENTOXYBENZENE]
Activity (Trichoplusia ni [1]): 35.7%
mortality (Trichoplusia ni [3]): 20.8%
DC50 (Trichoplusia ni [4]): 19.8 microg/cm2
Activity (Trichoplusia ni [5]): 82.6%

COc1ccccc1OCCC(C)C [1-isopentoxy-2-methoxybenzene]
Activity (Trichoplusia ni [1]): 29.4%
mortality (Trichoplusia ni [3]): 10%
DC50 (Trichoplusia ni [4]): 32.5 microg/cm2
Activity (Trichoplusia ni [5]): 66.9%

CCCOc1cccc(OCC)c1 [1-ethoxy-3-propoxybenzene]
Activity (Trichoplusia ni [1]): 14.3%
mortality (Trichoplusia ni [3]): 20%
DC50 (Trichoplusia ni [4]): 26.5 microg/cm2
Activity (Trichoplusia ni [5]): 69.8%

CCCCOc1ccc(OCC)cc1 [1-butyloxy-4-ethoxybenzene]
Activity (Trichoplusia ni [1]): 50.1%
mortality (Trichoplusia ni [3]): 58.1%
DC50 (Trichoplusia ni [4]): 14.5 microg/cm2
Activity (Trichoplusia ni [5]): 83.4%

CCCCCOc1ccccc1OCCCC [1-butoxy-2-pentoxybenzene]
Activity (Trichoplusia ni [1]): 28.7%
mortality (Trichoplusia ni [3]): 6.7%
DC50 (Trichoplusia ni [4]): 16.8 microg/cm2
Activity (Trichoplusia ni [5]): 98%

C=CCOc1ccccc1OCC [1-allyloxy-2-ethoxybenzene]
Activity (Trichoplusia ni [1]): 66.7%
mortality (Trichoplusia ni [3]): 23.3%
DC50 (Trichoplusia ni [4]): 30 microg/cm2
Activity (Trichoplusia ni [5]): 67.8%

C=CCOc1ccccc1OCCC [1-allyloxy-2-propoxybenzene]
Activity (Trichoplusia ni [1]): 66.7%
mortality (Trichoplusia ni [3]): 23.3%
DC50 (Trichoplusia ni [4]): 30 microg/cm2
Activity (Trichoplusia ni [5]): 67.8%

CCCOc1ccc(OCCC(C)C)cc1 [1-isopentyloxy-4-propoxybenzene]
Activity (Trichoplusia ni [1]): 22.9%
mortality (Trichoplusia ni [3]): 18.8%
DC50 (Trichoplusia ni [4]): 5.8 microg/cm2
Activity (Trichoplusia ni [5]): 100%

CCCOc1ccccc1OCC [1-ethoxy-2-propoxybenzene]
Activity (Trichoplusia ni [1]): 28.7%
mortality (Trichoplusia ni [3]): 6.7%
DC50 (Trichoplusia ni [4]): 24.1 microg/cm2
Activity (Trichoplusia ni [5]): 71%

CCCCCOc1cccc(OCCC(C)C)c1 [1-isopentyloxy-3-pentoxybenzene]
Activity (Trichoplusia ni [1]): 35.7%
mortality (Trichoplusia ni [3]): 20.8%
DC50 (Trichoplusia ni [4]): 19.8 microg/cm2
Activity (Trichoplusia ni [5]): 82.6%

C=CCOc1ccccc1OCCCC [1-allyloxy-2-butoxybenzene]
Activity (Trichoplusia ni [1]): 66.7%
mortality (Trichoplusia ni [3]): 23.3%
DC50 (Trichoplusia ni [4]): 30 microg/cm2
Activity (Trichoplusia ni [5]): 67.8%

CCCOCC[C@@H]1CC=C[C@@H]1OCCC (racemic)
Activity (Trichoplusia ni [1]): 41.8%
mortality (Trichoplusia ni [3]): 37.5%
DC50 (Trichoplusia ni [4]): 32.6 microg/cm2
Activity (Trichoplusia ni [5]): 66.7%

CCCCOc1ccc(OC)cc1 [1-butyloxy-4-methoxybenzene]
Activity (Trichoplusia ni [1]): 50.1%
mortality (Trichoplusia ni [3]): 58.1%
DC50 (Trichoplusia ni [4]): 14.5 microg/cm2
Activity (Trichoplusia ni [5]): 83.4%

CCCCOc1ccc(OCCC)cc1 [1-butyloxy-4-propoxybenzene]
Activity (Trichoplusia ni [1]): 50.1%
mortality (Trichoplusia ni [3]): 58.1%
DC50 (Trichoplusia ni [4]): 14.5 microg/cm2
Activity (Trichoplusia ni [5]): 83.4%

CCCCOc1ccccc1OCCC(C)C [1-isopentoxy-2-butoxybenzene]
Activity (Trichoplusia ni [1]): 29.4%
mortality (Trichoplusia ni [3]): 10%
DC50 (Trichoplusia ni [4]): 32.5 microg/cm2
Activity (Trichoplusia ni [5]): 66.9%

CCCCOc1ccccc1OCCCC [1,2-DIBUTOXYBENZENE]
Activity (Trichoplusia ni [1]): 19.6%
mortality (Trichoplusia ni [3]): 10%
DC50 (Trichoplusia ni [4]): 43.8 microg/cm2
Activity (Trichoplusia ni [5]): 56.4%

CCCCCOc1cccc(OCC)c1 [1-ethoxy-3-pentoxybenzene]
Activity (Trichoplusia ni [1]): 14.3%
mortality (Trichoplusia ni [3]): 20%
DC50 (Trichoplusia ni [4]): 26.5 microg/cm2
Activity (Trichoplusia ni [5]): 69.8%

CCCCCOc1ccc(OC)cc1 [1-methoxy-4-pentoxybenzene]
Activity (Trichoplusia ni [1]): 6%
mortality (Trichoplusia ni [3]): 23.3%
DC50 (Trichoplusia ni [4]): 34.6 microg/cm2
Activity (Trichoplusia ni [5]): 80.2%
